Our source for the IC50 and Activity values is ChEMBL document CHEMBL1141408, “Synthesis and antimalarial activity of new isotebuquine analogues” (J Med Chem, 2007).

Values after ≈ are worked out from the molar mass of the structure shown. Active and inactive are the calls of the source. No cut-off for these calls is given here. Some results are limits rather than exact numbers.

Data set [1] deals with Plasmodium falciparum. Briefly: Antimalarial activity against chloroquine-resistant Plasmodium falciparum TM91C235. Format: functional, organism-based. An outline of the steps: (§1)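 Compound DMSO stocks were diluted 400-fold in RPMI 1640 with 25 mM Hepes, 32 mM NaHCO₃ and 10% Albumax I, then 2-fold serially over 11 concentrations. Parasites were exposed for 48 h at 37 °C under 5% O₂/5% CO₂/90% N₂, pulsed with [³H]-hypoxanthine for 18 h, and DNA was harvested onto glass filters for scintillation counting. IC50 was derived by nonlinear-regression logistic dose-response fitting.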

Data set [2] relates to Plasmodium falciparum. Briefly: Antimalarial activity against chloroquine-resistant Plasmodium falciparum W2. Format: functional, organism-based. The procedure, abridged: as §1
The subject of data set [3] is Plasmodium falciparum. The experiment in a line: Antimalarial activity against chloroquine-sensitive Plasmodium falciparum D6. The data set is classed as functional, organism-based. The procedure, abridged: as §1
Data set [4] can be described thus: Toxicity against murine J774 macrophage cells. Format: cell-based. As to conditions: mouse. An outline of the steps:
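Murine J774 monocyte-like macrophage subclone G8, maintained in DMEM with 10% fetal calf serum, 2 mM L-glutamine and 50 µg/mL gentamicin at 37 °C in 5% CO2/95% air. Cells seeded at 1 × 10⁴/well and left 24 h. Drug or solvent control, diluted in medium, then added for 72 h. Viability read by MTS tetrazolium/formazan conversion after 1–2 h at 37 °C.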

In the case of `CC(C)(C)NCc1c(Nc2cc[n+]([O-])c3cc(Cl)ccc23)cc(O)cc1-c1ccc(Cl)cc1`, the IC50 (in general, the concentration that gives 50% inhibition) in the data set with Plasmodium falciparum [1] came out at 8.8 ng/mL (≈ 18.2 nM); with Plasmodium falciparum [2], 9.2 ng/mL (≈ 19.1 nM); with Plasmodium falciparum [3] it was 4.3 ng/mL (≈ 8.91 nM).

Take `CC(C)(C)NCc1c(O)cc(-c2ccc(Cl)cc2)c(CNC(C)(C)C)c1Nc1cc[n+]([O-])c2cc(Cl)ccc12`: the results for the IC50 in the data set on Plasmodium falciparum [1], in the data set with Plasmodium falciparum [2] and in the data set with Plasmodium falciparum [3] were 8.5 ng/mL (≈ 15 nM), 9.1 ng/mL (≈ 16 nM) and 4.1 ng/mL (≈ 7.22 nM), respectively.

Consider `Oc1cc(Nc2ccnc3cc(Cl)ccc23)cc(-c2ccc(Cl)cc2)c1`, for which the result with Plasmodium falciparum [1] was inactive. Further, the IC50 in the data set with Plasmodium falciparum [2] amounted to 22.4 ng/mL (≈ 58.8 nM); in the data set with Plasmodium falciparum [3], 8.8 ng/mL (≈ 23.1 nM).

On to `CC(C)(C)NCc1c(O)cc(Nc2ccnc3cc(Cl)ccc23)cc1-c1ccc(C(F)(F)F)cc1`, for which the IC50 was determined as 73 ng/mL (≈ 146 nM) in the data set on Plasmodium falciparum [1], 14 ng/mL (≈ 28 nM) with Plasmodium falciparum [2] and 1.2 ng/mL (≈ 2.4 nM) in the data set on Plasmodium falciparum [3].

With `CC(C)(C)NCc1cc(Nc2ccnc3cc(Cl)ccc23)cc(-c2ccc(Cl)cc2)c1O` [TEBUQUINE], the IC50 was determined as 1.8 µg/mL (≈ 3860 nM) in data set [4], 0.04 ng/mL (≈ 0.0858 nM) in the data set with Plasmodium falciparum [2] and 0.1 ng/mL (≈ 0.214 nM) in the data set on Plasmodium falciparum [3]. Moreover, the result with Plasmodium falciparum [1] was inactive.

For the molecule `CC(C)(C)NCc1c(O)cc(-c2ccc(Cl)cc2)c(CNC(C)(C)C)c1Nc1ccnc2cc(Cl)ccc12`, the IC50 was 3.6 µg/mL (≈ 6530 nM) in data set [4], 2.3 ng/mL (≈ 4.17 nM) in the data set with Plasmodium falciparum [1], 2.6 ng/mL (≈ 4.71 nM) in the data set on Plasmodium falciparum [2] and 2.2 ng/mL (≈ 3.99 nM) with Plasmodium falciparum [3].

As for `CC(C)(C)NCc1c(O)cc(-c2ccc(C(F)(F)F)cc2)c(CNC(C)(C)C)c1Nc1ccnc2cc(Cl)ccc12`, the IC50 in data set [4] was found to be 0.75 µg/mL (≈ 1280 nM); with Plasmodium falciparum [1], 2 ng/mL (≈ 3.42 nM); in the data set with Plasmodium falciparum [2], 2.8 ng/mL (≈ 4.79 nM); in the data set with Plasmodium falciparum [3] it was 1.9 ng/mL (≈ 3.25 nM).

As for `CC(C)(C)NCc1c(Nc2ccnc3cc(Cl)ccc23)cc(O)cc1-c1ccc(C(F)(F)F)cc1`, the IC50 in data set [4] is 11.6 µg/mL (≈ 23200 nM); in the data set with Plasmodium falciparum [1], 63 ng/mL (≈ 126 nM); in the data set with Plasmodium falciparum [2] it was 130 ng/mL (≈ 260 nM); in the data set with Plasmodium falciparum [3], 7.1 ng/mL (≈ 14.2 nM).

Take `CC(C)(C)NCc1c(O)cc(Nc2ccnc3cc(Cl)ccc23)c(CNC(C)(C)C)c1-c1ccc(C(F)(F)F)cc1`: the IC50 in the data set on Plasmodium falciparum [1] was 3 ng/mL (≈ 5.13 nM); in the data set with Plasmodium falciparum [2], 3.6 ng/mL (≈ 6.15 nM); in the data set on Plasmodium falciparum [3], 1.8 ng/mL (≈ 3.08 nM).

Take `CC(C)(C)NCc1c(O)cc(-c2ccc(C(F)(F)F)cc2)cc1Nc1ccnc2cc(Cl)ccc12`: the IC50 was determined as 1.7 µg/mL (≈ 3400 nM) in data set [4], 1.8 ng/mL (≈ 3.6 nM) in the data set with Plasmodium falciparum [1], 2.1 ng/mL (≈ 4.2 nM) in the data set on Plasmodium falciparum [2] and 1.8 ng/mL (≈ 3.6 nM) in the data set on Plasmodium falciparum [3].

As to `Oc1cc(Nc2ccnc3cc(Cl)ccc23)cc(-c2ccc(C(F)(F)F)cc2)c1`, the IC50 in the data set with Plasmodium falciparum [1] came to 140 ng/mL (≈ 338 nM); in the data set on Plasmodium falciparum [2] it was 300 ng/mL (≈ 723 nM); with Plasmodium falciparum [3], 15 ng/mL (≈ 36.2 nM).

For the molecule `CC(C)(C)NCc1c(O)cc(-c2ccc(Cl)cc2)cc1Nc1ccnc2cc(Cl)ccc12`, the IC50 came to 1.6 µg/mL (≈ 3430 nM) in data set [4], 1.7 ng/mL (≈ 3.64 nM) in the data set on Plasmodium falciparum [1], 1.6 ng/mL (≈ 3.43 nM) in the data set on Plasmodium falciparum [2] and 1.4 ng/mL (≈ 3 nM) with Plasmodium falciparum [3].

On to `[O-][n+]1ccc(Nc2cc(O)cc(-c3ccc(Cl)cc3)c2)c2ccc(Cl)cc21`, for which the IC50 was 580 ng/mL (≈ 1460 nM) in the data set with Plasmodium falciparum [1], above 1000 ng/mL with Plasmodium falciparum [2] and 397 ng/mL (≈ 999 nM) in the data set on Plasmodium falciparum [3].

With `CC(C)(C)NCc1c(Nc2ccnc3cc(Cl)ccc23)cc(O)cc1-c1ccc(Cl)cc1`, the IC50 was determined as 6.1 µg/mL (≈ 13100 nM) in data set [4], 1.78 ng/mL (≈ 3.82 nM) with Plasmodium falciparum [1], 0.4 ng/mL (≈ 0.858 nM) with Plasmodium falciparum [2] and 0.3 ng/mL (≈ 0.643 nM) with Plasmodium falciparum [3].

Take `CC(C)(C)NCc1c(O)cc(Nc2ccnc3cc(Cl)ccc23)c(CNC(C)(C)C)c1-c1ccc(Cl)cc1`: the IC50 in data set [4] is 2.8 µg/mL (≈ 5080 nM); in the data set with Plasmodium falciparum [1] it was 2.5 ng/mL (≈ 4.53 nM); in the data set with Plasmodium falciparum [2], 5.3 ng/mL (≈ 9.61 nM); in the data set with Plasmodium falciparum [3] it was 2.8 ng/mL (≈ 5.08 nM).

`CC(C)(C)NCc1cc(Nc2cc[n+]([O-])c3cc(Cl)ccc23)cc(-c2ccc(Cl)cc2)c1O`: the IC50 in data set [4] is 7.2 µg/mL (≈ 14900 nM); in the data set with Plasmodium falciparum [1] it was 2.3 ng/mL (≈ 4.77 nM); with Plasmodium falciparum [2], 0.9 ng/mL (≈ 1.87 nM); in the data set with Plasmodium falciparum [3], 1.5 ng/mL (≈ 3.11 nM).
